In brackets after ≈: the same amount, converted by molar mass. Activity calls are given as the source filed them. The calls are words filed in the database; no cut-off is given here.
How the values were obtained:
MDA-MB-231 = assay: Inhibition of endoplasmic reticulum calcium channel in human MDA-MB-231 cells assessed as reduction in endoplasmic reticulum intracellular calcium release at 100 uM pretreated for 15 mins followed by SERCA inhibitor CPA addition measured after 700 secs by PBX dye based FLIPR assay relative to control; type: cell-based
Method in brief: (§1)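 Same MDA-MB-231 PBX-dye FLIPR protocol: 15 min compound pretreatment at room temperature, then BAPTA (500 µM) and CPA (10 µM) to deplete ER stores. Peak 1 height after CPA addition (ER Ca2+ release) expressed as % inhibition relative to the DMSO control. Excitation 470–495 nm, emission 515–575 nm.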

[1] = target: T1, Calcium release-activated calcium channel protein 1 (Homo sapiens, UniProt Q96D31); assay: Inhibition of […] Orai1-medited store operated calcium entry in human MDA-MB-231 cells at 30 uM pretreated for 15 mins followed by BAPTA addition by PBX dye based FLIPR assay relative to control; type: cell-based
Method in brief: (§2)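 MDA-MB-231 cells seeded 2×10^3/well and used 3 days later. Loaded 1 h at 37 °C with 2 µM PBX calcium dye, 5% signal enhancer and 500 µM probenecid in PSS, pH 7.3. Compound pretreated 15 min at room temperature. Then 500 µM BAPTA, 10 µM CPA, and 0.5 mM CaCl2 700 s after CPA. Read-out: peak 2 height as % inhibition vs DMSO. 95% CI, n = 4.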
Target sequence in this assay (Q96D31 whole entry, looked up): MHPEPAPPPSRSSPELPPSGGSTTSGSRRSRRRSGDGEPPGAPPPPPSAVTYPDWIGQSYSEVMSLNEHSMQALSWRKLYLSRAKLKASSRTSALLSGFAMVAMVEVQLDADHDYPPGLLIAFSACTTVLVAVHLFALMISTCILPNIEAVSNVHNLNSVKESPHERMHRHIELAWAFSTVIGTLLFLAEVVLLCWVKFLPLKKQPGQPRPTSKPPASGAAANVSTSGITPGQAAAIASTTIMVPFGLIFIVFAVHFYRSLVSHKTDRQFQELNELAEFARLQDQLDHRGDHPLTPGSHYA

[2] = Inhibition of CRAC in rat RBL2H3 cells assessed blockade of IP3-induced calcium flux pretreated for 30 to 60 mins followed by IP3 addition by Qpatch analysis; type: cell-based; details: RBL-2H3
[3] = target: T1, Calcium release-activated calcium channel protein 1; assay: Inhibition of […] Orai1-medited store operated calcium entry in human MDA-MB-231 cells at 10 uM pretreated for 15 mins followed by BAPTA addition by PBX dye based FLIPR assay relative to control; type: cell-based; method in brief: as §2
Target sequence in this assay (Q96D31 whole entry, looked up): as above

[4] = target: T1, Calcium release-activated calcium channel protein 1; assay: Inhibition of […] Orai1-medited store operated calcium entry in human MDA-MB-231 cells at 100 uM pretreated for 15 mins followed by BAPTA addition by PBX dye based FLIPR assay relative to control; type: cell-based; method in brief: as §2
Target sequence in this assay (Q96D31 whole entry, looked up): as above

[5] = target: T1, Calcium release-activated calcium channel protein 1; assay: Inhibition of […] Orai1-medited store operated calcium entry in human MDA-MB-231 cells pretreated for 15 mins followed by BAPTA addition by PBX dye based FLIPR assay; type: cell-based; method in brief: as §2
Target sequence in this assay (Q96D31 whole entry): as the sequence (Q96D31 whole entry, looked up) above

[6] = Inhibition of endoplasmic reticulum calcium channel in human MDA-MB-231 cells assessed as reduction in endoplasmic reticulum intracellular calcium release pretreated for 15 mins followed by SERCA inhibitor CPA addition measured after 700 secs by PBX dye based FLIPR assay; type: cell-based; method in brief: as §1
[7] = target: T1, Calcium release-activated calcium channel protein 1; assay: Inhibition of […] Orai1-medited store operated calcium entry in human MDA-MB-231 cells at 300 uM pretreated for 15 mins followed by BAPTA addition by PBX dye based FLIPR assay relative to control; type: cell-based; method in brief: as §2
Target sequence in this assay (Q96D31 whole entry, looked up): as above

[8] = Inhibition of CRAC in human Jurkat T cells assessed as increase in TG-stimulated intracellular calcium depletion measured every 8 secs by Ca2+ dye based fluorescence assay; type: cell-based
[9] = Lipophilicity, log P of the compound; type: physicochemical; details: octanol/water
[10] = target: Voltage-dependent L-type calcium channel subunit alpha-1D (Homo sapiens) (UniProt Q01668); assay: Inhibition of Cav1.3 (unknown origin) up to 100 uM
[11] = Stability of the compound in M1/M0 H2O; type: ADME
[12] = Half life in mouse liver microsomes; type: ADME, microsome
[13] = target: Voltage-dependent N-type calcium channel subunit alpha-1B (Homo sapiens) (UniProt Q00975); assay: Inhibition of Cav2.2 in human SH-SY5Y cells assessed as reduction in KCl/CaCl2-induced calcium flux up to 100 uM pretreated for 300 secs followed by KCl/CaCl2 addition measured in presence of nifedipine by calcium 4-dye based FLIPR assay; type: cell-based
Method in brief: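 SH-SY5Y cells plated at 50,000/well and used 48 h later. Loaded 30 min at 37 °C/5% CO2 with Calcium 4 dye in PSS containing 1.8 mM CaCl2. Nifedipine 10 µM present. Compound added 300 s before stimulation with KCl (90 mM)/CaCl2 (5 mM). Calcium flux read on FLIPR.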

[14] = Solubility of the compound in alpha minimum essential medium; type: physicochemical
[15] = target: Transient receptor potential cation channel subfamily M member 8 (Rattus norvegicus) (UniProt Q8R455); assay: Inhibition of rat TRPM8 expressed in HEK293 cells assessed as reduction in menthol-induced calcium flux up to 100 uM pretreated for 300 secs followed by menthol addition by calcium 4-dye based FLIPR assay; type: cell-based
Method in brief: (§3)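 HEK293 cells transfected with rat TRPV1 or rat TRPM8 plasmid using Lipofectamine 2000, plated at 10,000/well and assayed 48 h after transfection. Calcium 4 dye loaded 30 min at 37 °C in PSS with 1.8 mM CaCl2. Compound added 300 s before agonist: capsaicin 100 nM for TRPV1, menthol 100 µM for TRPM8. Fluorescence read on FLIPR.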

hERG (KCNH2) = hERG (KCNH2) (Homo sapiens, UniProt Q12809); assay: Inhibition of human ERG at 10 uM relative to control
hERG (KCNH2), sequence (Q12809 whole entry): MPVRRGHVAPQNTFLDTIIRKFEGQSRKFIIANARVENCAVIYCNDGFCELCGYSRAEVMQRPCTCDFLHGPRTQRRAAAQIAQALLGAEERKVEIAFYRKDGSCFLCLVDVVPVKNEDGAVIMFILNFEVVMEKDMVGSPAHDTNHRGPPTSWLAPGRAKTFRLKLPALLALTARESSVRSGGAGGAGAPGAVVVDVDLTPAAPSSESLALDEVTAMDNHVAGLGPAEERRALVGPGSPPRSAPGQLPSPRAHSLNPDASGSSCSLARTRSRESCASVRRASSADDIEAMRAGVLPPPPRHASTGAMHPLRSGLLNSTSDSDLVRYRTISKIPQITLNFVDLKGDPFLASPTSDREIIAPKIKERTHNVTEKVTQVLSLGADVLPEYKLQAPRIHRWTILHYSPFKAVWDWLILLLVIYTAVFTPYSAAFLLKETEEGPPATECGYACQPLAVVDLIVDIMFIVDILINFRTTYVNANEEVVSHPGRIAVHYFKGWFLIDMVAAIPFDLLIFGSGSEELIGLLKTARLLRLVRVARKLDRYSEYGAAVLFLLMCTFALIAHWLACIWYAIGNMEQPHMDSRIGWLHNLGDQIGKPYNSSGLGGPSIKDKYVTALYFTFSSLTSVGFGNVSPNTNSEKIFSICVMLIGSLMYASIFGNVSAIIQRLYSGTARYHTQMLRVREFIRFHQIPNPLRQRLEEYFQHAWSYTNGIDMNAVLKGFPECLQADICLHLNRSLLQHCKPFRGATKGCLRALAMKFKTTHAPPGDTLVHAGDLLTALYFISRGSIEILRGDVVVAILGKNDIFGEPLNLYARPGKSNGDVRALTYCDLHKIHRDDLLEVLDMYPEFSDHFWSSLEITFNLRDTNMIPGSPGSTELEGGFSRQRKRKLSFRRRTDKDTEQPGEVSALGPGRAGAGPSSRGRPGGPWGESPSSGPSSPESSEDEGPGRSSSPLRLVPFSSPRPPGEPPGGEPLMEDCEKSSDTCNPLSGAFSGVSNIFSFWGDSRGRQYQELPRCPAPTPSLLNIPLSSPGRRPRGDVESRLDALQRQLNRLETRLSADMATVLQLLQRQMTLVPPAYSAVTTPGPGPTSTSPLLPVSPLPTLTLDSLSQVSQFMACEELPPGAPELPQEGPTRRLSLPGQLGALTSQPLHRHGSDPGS

[16] = Half life in human liver microsomes; type: ADME, microsome
[17] = target: Transient receptor potential cation channel subfamily V member 1 (Rattus norvegicus) (UniProt O35433); assay: Inhibition of rat TRPV1 expressed in HEK293 cells assessed as reduction in capsaicin-induced calcium flux up to 100 uM pretreated for 300 secs followed by capsaicin addition by calcium 4-dye based FLIPR assay; type: cell-based; method in brief: as §3
Transient receptor potential cation channel subfamily V member 1 (Rattus norvegicus), sequence (O35433 whole entry): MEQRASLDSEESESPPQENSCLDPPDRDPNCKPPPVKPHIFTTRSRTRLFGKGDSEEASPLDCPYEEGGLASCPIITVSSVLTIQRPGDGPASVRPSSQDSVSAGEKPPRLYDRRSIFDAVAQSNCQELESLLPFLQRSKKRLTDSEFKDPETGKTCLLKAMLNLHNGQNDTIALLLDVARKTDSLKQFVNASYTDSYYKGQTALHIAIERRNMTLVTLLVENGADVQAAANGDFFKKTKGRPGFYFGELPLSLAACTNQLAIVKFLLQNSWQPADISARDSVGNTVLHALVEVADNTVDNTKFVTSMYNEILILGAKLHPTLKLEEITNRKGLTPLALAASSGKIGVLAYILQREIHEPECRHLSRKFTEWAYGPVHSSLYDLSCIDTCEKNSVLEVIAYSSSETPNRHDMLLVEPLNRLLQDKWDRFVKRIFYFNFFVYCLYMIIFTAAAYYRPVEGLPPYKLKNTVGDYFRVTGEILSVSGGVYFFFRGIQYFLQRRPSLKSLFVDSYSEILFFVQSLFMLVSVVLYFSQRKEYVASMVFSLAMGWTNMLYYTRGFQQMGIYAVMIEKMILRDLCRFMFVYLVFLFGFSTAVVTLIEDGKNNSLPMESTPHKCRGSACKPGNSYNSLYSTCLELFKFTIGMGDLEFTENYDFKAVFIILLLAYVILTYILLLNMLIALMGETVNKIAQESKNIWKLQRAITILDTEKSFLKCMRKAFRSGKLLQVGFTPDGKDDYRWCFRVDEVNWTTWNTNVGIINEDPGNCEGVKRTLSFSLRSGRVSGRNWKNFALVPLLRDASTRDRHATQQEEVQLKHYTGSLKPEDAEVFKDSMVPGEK

[18] = target: Voltage-dependent L-type calcium channel subunit alpha-1C (Homo sapiens, UniProt Q13936); assay: Inhibition of Cav1.2 (unknown origin) up to 100 uM
Voltage-dependent L-type calcium channel subunit alpha-1C, sequence (Q13936 whole entry): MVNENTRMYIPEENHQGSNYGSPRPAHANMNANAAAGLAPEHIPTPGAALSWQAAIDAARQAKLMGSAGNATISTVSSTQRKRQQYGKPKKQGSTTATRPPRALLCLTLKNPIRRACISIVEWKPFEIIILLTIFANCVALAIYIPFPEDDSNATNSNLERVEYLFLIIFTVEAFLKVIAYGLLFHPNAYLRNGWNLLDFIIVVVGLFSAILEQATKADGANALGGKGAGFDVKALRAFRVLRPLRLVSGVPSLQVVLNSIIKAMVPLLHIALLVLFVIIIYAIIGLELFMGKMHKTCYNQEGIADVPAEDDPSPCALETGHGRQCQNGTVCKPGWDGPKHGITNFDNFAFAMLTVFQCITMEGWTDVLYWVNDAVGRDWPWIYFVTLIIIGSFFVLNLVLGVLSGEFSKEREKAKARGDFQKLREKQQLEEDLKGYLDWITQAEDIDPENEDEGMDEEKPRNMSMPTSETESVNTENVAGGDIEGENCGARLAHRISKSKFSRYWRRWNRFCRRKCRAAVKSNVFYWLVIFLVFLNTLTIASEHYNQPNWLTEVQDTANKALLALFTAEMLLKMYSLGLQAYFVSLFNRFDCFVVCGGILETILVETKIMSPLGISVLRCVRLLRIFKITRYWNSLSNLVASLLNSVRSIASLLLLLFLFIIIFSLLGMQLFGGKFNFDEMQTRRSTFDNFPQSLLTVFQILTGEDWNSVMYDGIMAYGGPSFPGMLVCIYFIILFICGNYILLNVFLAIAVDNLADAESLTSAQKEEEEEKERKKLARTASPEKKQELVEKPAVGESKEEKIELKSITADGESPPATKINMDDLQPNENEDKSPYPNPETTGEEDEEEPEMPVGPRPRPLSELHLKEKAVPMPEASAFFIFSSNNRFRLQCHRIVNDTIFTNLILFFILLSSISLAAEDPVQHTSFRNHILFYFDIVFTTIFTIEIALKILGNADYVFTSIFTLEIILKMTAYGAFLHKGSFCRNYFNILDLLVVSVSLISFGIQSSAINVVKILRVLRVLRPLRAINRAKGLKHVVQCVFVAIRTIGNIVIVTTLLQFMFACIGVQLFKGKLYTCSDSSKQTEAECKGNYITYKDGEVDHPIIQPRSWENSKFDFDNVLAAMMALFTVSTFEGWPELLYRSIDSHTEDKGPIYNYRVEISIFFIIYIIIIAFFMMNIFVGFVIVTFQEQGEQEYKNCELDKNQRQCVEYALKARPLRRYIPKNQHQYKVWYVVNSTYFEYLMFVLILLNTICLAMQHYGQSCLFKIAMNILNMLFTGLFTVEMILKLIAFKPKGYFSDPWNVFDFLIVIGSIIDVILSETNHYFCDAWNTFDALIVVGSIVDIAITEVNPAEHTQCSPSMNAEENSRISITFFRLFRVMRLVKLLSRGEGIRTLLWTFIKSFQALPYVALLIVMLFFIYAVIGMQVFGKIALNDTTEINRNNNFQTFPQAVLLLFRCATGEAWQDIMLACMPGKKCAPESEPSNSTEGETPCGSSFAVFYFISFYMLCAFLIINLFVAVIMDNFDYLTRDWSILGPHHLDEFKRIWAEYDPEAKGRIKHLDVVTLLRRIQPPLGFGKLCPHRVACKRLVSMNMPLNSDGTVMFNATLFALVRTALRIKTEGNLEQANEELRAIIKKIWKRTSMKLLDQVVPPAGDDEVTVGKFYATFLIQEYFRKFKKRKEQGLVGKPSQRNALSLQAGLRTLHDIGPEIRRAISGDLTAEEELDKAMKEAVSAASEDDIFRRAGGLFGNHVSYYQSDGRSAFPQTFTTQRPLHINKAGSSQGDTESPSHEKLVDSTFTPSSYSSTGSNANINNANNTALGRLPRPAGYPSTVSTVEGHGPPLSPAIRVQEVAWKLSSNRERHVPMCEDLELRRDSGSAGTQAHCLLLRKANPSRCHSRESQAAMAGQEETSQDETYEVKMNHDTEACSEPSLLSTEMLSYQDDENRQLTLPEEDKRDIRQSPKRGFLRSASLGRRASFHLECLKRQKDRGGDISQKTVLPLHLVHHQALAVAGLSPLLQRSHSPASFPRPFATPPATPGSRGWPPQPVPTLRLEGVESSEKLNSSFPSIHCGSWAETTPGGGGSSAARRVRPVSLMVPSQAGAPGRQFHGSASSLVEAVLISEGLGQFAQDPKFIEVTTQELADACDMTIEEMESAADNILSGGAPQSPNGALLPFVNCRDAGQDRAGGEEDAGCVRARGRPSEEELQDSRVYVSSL

[19] = Inhibition of […] in thapsigargin-stimulated human Jurkat T cells assessed as blockade of intracellular calcium flux by fluo-4-AM dye based FLIPR assay; type: cell-based

## O=C(Cc1ccccc1)N1N=C(c2cccc(NC(=O)C(F)(F)F)c2)CC1(O)C(F)(F)F (stereo unspecified)
MDA-MB-231
  inhibition: < 10%
[1]
  inhibition: 60%

## CC1=C(c2cnc(NC(=O)c3c(F)cccc3F)cn2)CN(c2ncc(C)s2)CC1
[2]
  IC50: 0.4 µM

## Cc1ccccc1C1=NN(C(=O)Cc2ccccc2)C(O)(C(F)(F)F)C1 (stereo unspecified)
MDA-MB-231
  inhibition: < 10%
[1]
  inhibition: 50%

## COc1cccc(C2=NN(C(=O)Cc3ccccc3)C(O)(C(F)(F)F)C2)c1 (stereo unspecified)
[3]
  inhibition: 14%
MDA-MB-231
  inhibition: < 10%
[4]
  inhibition: 36 to 37%

## Cc1ccccc1C1(O)CC(C(F)(F)F)=NN1C(=O)c1ccccc1 (stereo unspecified)
[3]
  inhibition: 20%
MDA-MB-231
  inhibition: < 10%

## O=C(Cc1ccccc1)N1N=C(c2cccc(F)c2)CC1(O)C(F)(F)F (stereo unspecified)
MDA-MB-231
  inhibition: < 10%
[1]
  inhibition: 60%

## O=C(Cc1ccccc1)N1N=C(C(F)(F)F)CC1(O)c1ccccc1C(F)(F)F (stereo unspecified)
[5]
  IC50: 49 µM
[6]
  IC50: 80 µM

## O=C(Cc1ccccc1)N1N=C(c2ccc(N3CCOCC3)cc2)CC1(O)C(F)(F)F (stereo unspecified)
MDA-MB-231
  inhibition: < 10%
[7]
  inhibition: 50%
[4]
  inhibition: < 10%

## O=C(Cc1ccccc1)N1N=C(c2ccc3c(c2)CCCC3)CC1(O)C(F)(F)F (stereo unspecified)
MDA-MB-231
  inhibition: < 10%
[5]
  IC50: 89 µM
[4]
  inhibition: 50%

## Cc1nnsc1C(=O)Nc1ccc(-n2nc(C(F)(F)F)cc2C(F)(F)F)cc1
[8]
  IC50: 0.01 µM

## O=C(Cc1ccccc1)N1N=C(c2ccncc2)CC1(O)C(F)(F)F (stereo unspecified)
MDA-MB-231
  inhibition: < 10%
[7]
  inhibition: 50%
[4]
  inhibition: < 10%

## CS(=O)(=O)Nc1cccc(C2=NN(C(=O)Cc3ccccc3)C(O)(C(F)(F)F)C2)c1 (stereo unspecified)
MDA-MB-231
  inhibition: < 10%
[1]
  inhibition: 20%

## COc1cccc(C2(O)CC(C(F)(F)F)=NN2C(=O)Cc2ccccc2)c1 (stereo unspecified)
[3]
  inhibition: 11%
MDA-MB-231
  inhibition: inactive
[9]
  logP: 4.4
[10]
  inhibition: inactive
[11]
  Stability: 93.2%
[12]
  half-life: 3.3 min
[13]
  inhibition: inactive
[14]
  solubility: 16.8 µg/mL (≈ 44.4 µM)
[15]
  inhibition: inactive
[4]
  inhibition: 37%
hERG (KCNH2)
  inhibition at 10 µM: 9.1%
[16]
  half-life: 8.2 min
[17]
  inhibition: inactive
[18]
  inhibition (INH): Not Active

## COc1ccc(OC)c(-c2ccc(NC(=O)c3ccncc3F)cc2)c1
[19]
  IC50: 1.4 µM

Reference: ChEMBL document CHEMBL4118190, “An SAR study of hydroxy-trifluoromethylpyrazolines as inhibitors of Orai1-mediated store operated Ca2+ entry in MDA-MB-231 breast cancer cells using a convenient Fluorescence Imaging Plate Reader assay” (Bioorg Med Chem, 2018)
